Test: Metabolic stability in knockout mouse liver microsomes
Assay type: in vitro ADME
In short: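 Microsomes from B6 Cyp2a(4/5)bgs-null (CYP2A/CYP2B knockout) or side-by-side wild-type mouse lung and liver, at 0.1 mg protein/ml. Buffer was 50 mM potassium phosphate pH 7.4, 3 mM MgCl2, 1 mM EDTA. […] Parent loss by LC/MS/MS. Single-exponential kel converted to T1/2; CLint = kel × volume/mg protein.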

[1] = B6 Cyp2a(4/5)bgs-Null, mouse, liver microsomes from knockout mice, pH 7.4

increase in metabolic stability, transgenic vs wild type liver microsomes (0.1 mg/ml protein): 1.7 fold | half-life at 1 μM [1]: 2.12 h | microsomal CLint at 1 μM [1]: 54.8 µL/min/mg
Compound: Fc1cccc(Cl)c1CN1CCOCC1 [Compound 7, 4-(2-chloro-6-fluorobenzyl)morpholine]

— article PMC3781598 (Pharmaceutical research, 2013)
